Numbering of substitutions follows the chain as printed.
How the values were obtained:
Type in all cases: cell-based
[1] = biological target: T1, E363Q mutant CNGA1 channel (Bos taurus, UniProt Q00194, E363Q); test: Block of E363Q single-channel currents by extracellular Mg^2+
T1 sequence (Q00194 1-690 E363Q): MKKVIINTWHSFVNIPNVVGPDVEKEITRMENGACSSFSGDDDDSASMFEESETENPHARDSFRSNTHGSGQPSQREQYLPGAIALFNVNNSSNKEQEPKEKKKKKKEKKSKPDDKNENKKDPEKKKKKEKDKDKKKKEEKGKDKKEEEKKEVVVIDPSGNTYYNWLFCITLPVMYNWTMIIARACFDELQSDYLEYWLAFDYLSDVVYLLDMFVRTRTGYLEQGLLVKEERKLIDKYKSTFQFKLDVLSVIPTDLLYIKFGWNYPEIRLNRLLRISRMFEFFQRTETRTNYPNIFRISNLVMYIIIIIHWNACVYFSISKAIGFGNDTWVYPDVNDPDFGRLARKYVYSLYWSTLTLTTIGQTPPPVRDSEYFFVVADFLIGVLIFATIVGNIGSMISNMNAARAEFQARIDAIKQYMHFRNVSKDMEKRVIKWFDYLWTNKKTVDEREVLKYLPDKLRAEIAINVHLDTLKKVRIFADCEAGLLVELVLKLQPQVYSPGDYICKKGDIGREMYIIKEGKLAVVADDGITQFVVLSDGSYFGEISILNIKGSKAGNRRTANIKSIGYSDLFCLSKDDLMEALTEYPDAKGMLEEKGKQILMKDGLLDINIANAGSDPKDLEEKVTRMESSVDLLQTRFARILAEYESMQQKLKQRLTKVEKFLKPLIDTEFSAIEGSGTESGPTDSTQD
Method in brief: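 Xenopus laevis oocytes were collagenase-defolliculated, cRNA-injected, and kept at 18°C. […] E363Q single-channel currents were recorded at 120 or −120 mV with or without 0.1 mM extracellular Mg2+, one patch per trace. Filtering was 1 kHz and sampling 10 kHz. Amplitudes are mean ± SEM, n = 5–20.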

[2] = biological target: T2, wild-type CNGA1 channels (Bos taurus, UniProt Q00194)
T2 sequence (Q00194 1-690): T1 sequence (Q00194 1-690 E363Q) with Q363E

[3] = tested on: WT and E363Q CNGA1 channels; settings: fit of Eq. 1 to G-V relations 10 to 200 mV, WT and E363Q together
[4] = biological target: T1, E363Q mutant CNGA1 channel
[5] = biological target: T3, V384A mutant CNGA1 channel (Bos taurus, UniProt Q00194, V384A); test: Voltage-dependent block by intracellular PhTx, V384A
T3 sequence (Q00194 1-690 V384A): T1 sequence (Q00194 1-690 E363Q) with Q363E, V384A
Method in brief: (§1)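 WT or mutant CNGA1 cRNA was injected into collagenase-defolliculated Xenopus oocytes. […] I-V curves were taken from −80 mV holding with steps of −200 to 200 mV in 10-mV increments. No-cGMP currents were subtracted as background. Recordings were made with or without 10 µM intracellular PhTx, and fraction unblocked (I/Io) was reported as mean ± SEM, n = 4–6.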

[6] = biological target: T4, wild-type (WT) CNGA1 channel (Bos taurus, UniProt Q00194); test: Voltage-dependent block by intracellular PhTx, wild type
T4 sequence (Q00194 1-690): T1 sequence (Q00194 1-690 E363Q) with Q363E
Method in brief: as §1

[7] = biological target: T5, F387A mutant CNGA1 channel (Bos taurus, UniProt Q00194, F387A); test: Voltage-dependent block by intracellular PhTx, F387A
T5 sequence (Q00194 1-690 F387A): T1 sequence (Q00194 1-690 E363Q) with Q363E, F387A
Method in brief: as §1

[8] = biological target: T6, T389A mutant CNGA1 channel (Bos taurus, UniProt Q00194, T389A); test: Voltage-dependent block by intracellular PhTx, T389A
T6 sequence (Q00194 1-690 T389A): T1 sequence (Q00194 1-690 E363Q) with Q363E, T389A
Method in brief: as §1

[9] = biological target: T7, I386A mutant CNGA1 channel (Bos taurus, UniProt Q00194, I386A); test: Voltage-dependent block by intracellular PhTx, I386A
T7 sequence (Q00194 1-690 I386A): T1 sequence (Q00194 1-690 E363Q) with Q363E, I386A
Method in brief: as §1

[10] = biological target: T8, I390A mutant CNGA1 channel (Bos taurus, UniProt Q00194, I390A); test: Voltage-dependent block by intracellular PhTx, I390A
T8 sequence (Q00194 1-690 I390A): T1 sequence (Q00194 1-690 E363Q) with Q363E, I390A
Method in brief: as §1

[11] = read-out: appKd, Boltzmann fit of I/Io at 10 µM intracellular PhTx
[12] = valence of block, Boltzmann fit

With `[Mg+2]` [Mg^2+] the Ki ([1]; read-out: estimated Ki, −120 mV, estimated from 37% reduction at 100 µM) was 170000 nM and the “reduction of single-channel current amplitude” value ([1]; −120 mV, 100 µM external Mg^2+) was 37%.
For `Nc1nc2c(ncn2[C@@H]2O[C@@H]3COP(=O)(O)O[C@H]3[C@H]2O)c(=O)[nH]1` [cGMP, cyclic GMP], the “valence factor of KL” value [2] was 0.04, the “Hill coefficient (n)” value ([2]; common to −200 and 200 mV) was 1.48 ± 0.03 and the “variation of KL” value ([2]; over 400 mV (−200 to 200 mV)) was “twofold”. For the same molecule, the “Hill coefficient (n)” value [3] was 1.44 ± 0.06, the Kd ([3]; read-out: KL) was 78000 ± 4000 nM and the “valence factor of KL” value [4] was −0.1. The “Hill coefficient (n)” value ([4]; common to 40 and 200 mV) was 1.44 ± 0.01.
philanthotoxin [PhTx] was tested, and the Kd [5, 11] was 3500 nM, the Z [5, 12] was 2.81 ± 0.09 and the Kd [6, 11] was 1600 nM. The Z [6, 12] was 2.48 ± 0.07, the Kd [7, 11] was 52000 nM and the Z [7, 12] was 0.96 ± 0.02. The Kd [8, 11] was 1600 nM, the Z [8, 12] was 2.25 ± 0.06 and the Kd [9, 11] was 830 nM. It also gave a Z [9, 12] of 2.55 ± 0.07, a Kd [10, 11] of 1200 nM and a Z [10, 12] of 2.67 ± 0.08.

Reference: PMC2717697 (The Journal of General Physiology, 2009)
